Laboratory results: ChEMBL document CHEMBL4834420, “Projected Dose Optimization of Amino- and Hydroxypyrrolidine Purine PI3Kδ Immunomodulators” (J Med Chem, 2021)
Calls of active or inactive are those of the source. The calls are words filed in the database; no cut-off is given here.

Experiments:
[1] = Intrinsic clearance in rat hepatocytes; format: ADME, cell-based, Hepatocyte; settings: read-out: CLH
[2] = Trough plasma concentration C57BL/6 mouse at 100 mg/kg; format: ADME, organism-based; settings: in vivo, read-out: Cmin
Method in brief: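 C57BL/6-Foxp3-GFP reporter mice were dosed at 30 and 100 mg/kg/day for up to 7 days, with exposure determined at 100 mg/kg. The unbound Cmax and trough values were derived from total plasma levels. Treg readout was bioluminescence imaging 10 min after 3 mg luciferin ip, reported as radiance in photons/s/cm²/steradian.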

[3] = Half life in C57BL/6 mouse; format: ADME; settings: in vivo
[4] = Intrinsic clearance in Beagle dog at 0.25 mg/kg, iv or 0.5 mg/kg, po; format: ADME, organism-based, Canis lupus familiaris; settings: in vivo
[5] = Intrinsic clearance in Wistar Han rat at 0.5 mg/kg, iv or 1 mg/kg, po; format: ADME, organism-based; settings: in vivo
[6] = Dissociation constant, pKa of compound; format: physicochemical
[7] = Oral bioavailability in Beagle dog; format: ADME, organism-based, Canis lupus familiaris; settings: in vivo
[8] = Trough plasma concentration Brown Norway rat at 10 mg/kg, po; format: ADME, organism-based; settings: in vivo, read-out: Cmin
Rattus norvegicus = assay: Immunomodulatory activity in ovalbumin induced Brown Norway rat allergic rhinitis model assessed as reduction in BAL count at 30 mg/kg, po administered for 2 days and treated with ovalbumin after 1 hr post second dose; format: functional, organism-based; settings: time 2.0 day
Method in brief: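 Brown Norway rats were presensitized with ovalbumin, 0.020 mg ip daily for 14 days. They then received compound orally for 2 days (0.3–30 mg/kg range studied). Ovalbumin challenge came 1 h after the second dose. Eosinophil cell count in bronchoalveolar lavage was assessed 48 h later.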

[9] = Protein binding in Beagle dog plasma; format: ADME, cell-free, Canis lupus familiaris; settings: read-out: PPB (converted)
[10] = Intrinsic clearance in dog hepatocytes; format: ADME, cell-based, Canis lupus familiaris, Hepatocyte; settings: read-out: CLH
Cytochrome P450 2C8 = molecular target: T1, Cytochrome P450 2C8 (Homo sapiens, UniProt P10632); assay: Inhibition of CYP2C8 (unknown origin); format: ADME
T1 sequence (P10632 whole entry): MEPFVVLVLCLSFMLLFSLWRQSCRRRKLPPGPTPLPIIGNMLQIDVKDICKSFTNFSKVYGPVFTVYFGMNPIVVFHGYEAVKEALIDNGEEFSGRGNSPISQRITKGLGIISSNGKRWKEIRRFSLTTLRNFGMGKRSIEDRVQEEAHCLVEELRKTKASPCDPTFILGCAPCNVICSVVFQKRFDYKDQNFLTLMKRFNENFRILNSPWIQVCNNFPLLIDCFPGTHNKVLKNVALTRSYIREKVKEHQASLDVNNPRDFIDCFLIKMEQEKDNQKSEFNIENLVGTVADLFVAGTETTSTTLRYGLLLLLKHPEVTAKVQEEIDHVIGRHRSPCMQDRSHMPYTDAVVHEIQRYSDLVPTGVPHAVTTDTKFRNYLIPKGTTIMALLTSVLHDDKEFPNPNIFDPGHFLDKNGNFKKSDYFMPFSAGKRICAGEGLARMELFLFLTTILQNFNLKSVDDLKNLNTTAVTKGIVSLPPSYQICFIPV

[11] = Half-life in Wistar Han rat; format: ADME; settings: in vivo
[12] = Inhibition of adenosine transporter in human HeLa cells assessed as reduction in [3H]adenosine uptake preincubated for 30 mins followed by [3H]adenosine addition and measured after 60 mins; format: cell-based
[13] = molecular target: T2, Phosphatidylinositol 4,5-bisphosphate 3-kinase catalytic subunit delta isoform (Homo sapiens, UniProt O00329); assay: Inhibition of PI3Kdelta in human whole blood assessed as reduction in anti-CD79b antibody-induced CD69 expression preincubated for 60 mins followed by anti-CD79b antibody stimulation and measured after 3 hrs by FACS analysis; format: tissue-based
T2 sequence (O00329 whole entry): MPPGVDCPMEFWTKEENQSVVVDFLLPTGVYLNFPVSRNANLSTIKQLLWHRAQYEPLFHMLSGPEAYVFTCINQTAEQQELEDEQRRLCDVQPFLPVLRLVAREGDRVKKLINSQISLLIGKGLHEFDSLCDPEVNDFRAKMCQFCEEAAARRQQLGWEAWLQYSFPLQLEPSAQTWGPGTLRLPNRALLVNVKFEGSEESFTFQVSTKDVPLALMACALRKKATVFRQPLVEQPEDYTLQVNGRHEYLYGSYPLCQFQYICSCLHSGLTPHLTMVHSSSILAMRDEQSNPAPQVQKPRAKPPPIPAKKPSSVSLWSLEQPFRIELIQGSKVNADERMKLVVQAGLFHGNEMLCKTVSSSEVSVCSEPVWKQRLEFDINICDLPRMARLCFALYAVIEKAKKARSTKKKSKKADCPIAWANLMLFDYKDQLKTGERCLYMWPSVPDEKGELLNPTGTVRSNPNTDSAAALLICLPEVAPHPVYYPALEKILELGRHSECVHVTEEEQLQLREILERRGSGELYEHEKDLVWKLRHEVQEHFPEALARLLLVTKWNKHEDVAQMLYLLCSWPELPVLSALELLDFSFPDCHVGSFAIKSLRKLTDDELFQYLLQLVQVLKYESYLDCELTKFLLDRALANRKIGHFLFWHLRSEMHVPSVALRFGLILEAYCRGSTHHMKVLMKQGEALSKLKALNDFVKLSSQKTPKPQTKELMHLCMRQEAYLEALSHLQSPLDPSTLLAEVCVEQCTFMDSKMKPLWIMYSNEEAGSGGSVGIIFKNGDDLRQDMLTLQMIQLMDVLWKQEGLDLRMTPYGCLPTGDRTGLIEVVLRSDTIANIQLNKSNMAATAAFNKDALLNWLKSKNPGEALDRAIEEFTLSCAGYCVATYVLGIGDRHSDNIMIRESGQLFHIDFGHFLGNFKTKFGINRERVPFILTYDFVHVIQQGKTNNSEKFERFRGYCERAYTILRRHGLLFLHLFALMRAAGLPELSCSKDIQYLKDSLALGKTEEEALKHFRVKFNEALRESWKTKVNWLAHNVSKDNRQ

[14] = molecular target: Voltage-dependent L-type calcium channel subunit alpha-1C (Homo sapiens, UniProt Q13936); assay: Inhibition of Cav1.2 (unknown origin)
Voltage-dependent L-type calcium channel subunit alpha-1C, sequence (Q13936 whole entry): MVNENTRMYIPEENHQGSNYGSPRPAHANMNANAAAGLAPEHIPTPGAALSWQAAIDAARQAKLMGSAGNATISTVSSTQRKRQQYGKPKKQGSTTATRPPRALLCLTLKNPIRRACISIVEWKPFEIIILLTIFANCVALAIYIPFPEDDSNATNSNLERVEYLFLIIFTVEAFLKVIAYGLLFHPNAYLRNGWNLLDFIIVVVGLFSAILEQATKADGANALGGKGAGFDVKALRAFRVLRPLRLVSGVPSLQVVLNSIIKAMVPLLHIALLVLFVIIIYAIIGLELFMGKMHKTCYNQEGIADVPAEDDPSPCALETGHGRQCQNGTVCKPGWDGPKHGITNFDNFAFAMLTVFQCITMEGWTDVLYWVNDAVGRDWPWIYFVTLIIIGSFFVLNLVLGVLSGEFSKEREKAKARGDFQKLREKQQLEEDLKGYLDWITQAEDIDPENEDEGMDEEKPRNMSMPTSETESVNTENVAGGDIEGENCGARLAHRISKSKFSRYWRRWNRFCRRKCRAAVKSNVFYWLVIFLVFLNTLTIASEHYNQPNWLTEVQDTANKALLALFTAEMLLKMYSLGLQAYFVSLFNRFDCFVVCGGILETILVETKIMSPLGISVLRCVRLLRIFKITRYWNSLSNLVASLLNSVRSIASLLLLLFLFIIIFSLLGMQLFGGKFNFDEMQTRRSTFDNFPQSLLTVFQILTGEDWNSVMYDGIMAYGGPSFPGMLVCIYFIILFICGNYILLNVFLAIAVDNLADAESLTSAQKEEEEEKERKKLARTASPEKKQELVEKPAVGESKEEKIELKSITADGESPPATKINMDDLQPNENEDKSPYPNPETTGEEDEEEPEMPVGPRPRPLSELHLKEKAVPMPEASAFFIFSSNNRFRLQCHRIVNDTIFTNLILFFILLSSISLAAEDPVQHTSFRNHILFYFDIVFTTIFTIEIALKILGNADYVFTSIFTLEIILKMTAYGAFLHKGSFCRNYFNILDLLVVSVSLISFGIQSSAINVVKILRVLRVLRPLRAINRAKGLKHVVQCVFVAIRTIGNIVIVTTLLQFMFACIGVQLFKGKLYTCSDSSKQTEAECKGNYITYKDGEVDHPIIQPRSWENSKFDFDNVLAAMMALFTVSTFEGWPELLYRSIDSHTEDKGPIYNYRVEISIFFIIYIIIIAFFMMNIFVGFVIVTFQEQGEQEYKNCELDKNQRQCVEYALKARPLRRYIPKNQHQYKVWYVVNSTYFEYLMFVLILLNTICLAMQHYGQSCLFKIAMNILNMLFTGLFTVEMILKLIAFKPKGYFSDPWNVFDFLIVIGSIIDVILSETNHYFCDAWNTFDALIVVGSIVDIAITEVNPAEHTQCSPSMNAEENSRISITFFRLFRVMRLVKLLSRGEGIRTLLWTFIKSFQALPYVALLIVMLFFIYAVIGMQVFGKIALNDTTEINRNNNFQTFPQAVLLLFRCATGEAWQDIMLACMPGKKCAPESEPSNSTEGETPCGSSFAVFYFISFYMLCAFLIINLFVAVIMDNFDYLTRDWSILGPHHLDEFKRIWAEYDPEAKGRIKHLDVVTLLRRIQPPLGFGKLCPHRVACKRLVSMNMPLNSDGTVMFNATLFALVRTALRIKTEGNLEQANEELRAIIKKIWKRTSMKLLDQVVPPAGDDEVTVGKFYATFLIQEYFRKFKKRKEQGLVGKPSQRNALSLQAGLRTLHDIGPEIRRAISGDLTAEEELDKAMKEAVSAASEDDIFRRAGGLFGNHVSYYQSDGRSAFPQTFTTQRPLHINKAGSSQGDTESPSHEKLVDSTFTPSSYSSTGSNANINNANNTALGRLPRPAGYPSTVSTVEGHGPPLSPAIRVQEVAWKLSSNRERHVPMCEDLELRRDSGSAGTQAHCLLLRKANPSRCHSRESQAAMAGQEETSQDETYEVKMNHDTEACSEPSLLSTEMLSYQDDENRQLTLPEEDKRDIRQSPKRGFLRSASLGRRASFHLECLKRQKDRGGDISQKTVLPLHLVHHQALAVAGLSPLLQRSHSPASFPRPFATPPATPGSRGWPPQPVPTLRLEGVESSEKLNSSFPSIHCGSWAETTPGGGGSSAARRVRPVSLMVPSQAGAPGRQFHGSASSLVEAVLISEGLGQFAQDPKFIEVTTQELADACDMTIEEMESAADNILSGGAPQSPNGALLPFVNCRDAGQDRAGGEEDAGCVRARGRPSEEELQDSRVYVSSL

[15] = Volume of distribution in Wistar Han rat; format: ADME; settings: in vivo
[16] = Protein binding in Wistar Han rat plasma; format: ADME, cell-free; settings: read-out: PPB (converted)

- CLint scaled [1]: < 2 mL/min/kg
- concentration [2]: 110 nM
- half-life [3]: 0.8 h
- CL [4]: 6.2 mL/min/kg
- CL [5]: 64 mL/min/kg
- pKa [6]: 3.06
- bioavailability [7]: 95%
- concentration [8]: 14 nM
- fraction unbound [9]: 0.9
- CLint scaled [10]: < 2 mL/min/kg
- IC50 (Cytochrome P450 2C8): > 50 µM
- half-life [11]: 2.7 h
- IC50 [12]: 5 µM
- IC50 [13]: 0.065 µM
- Vd [15]: 1 L/kg
- fraction unbound [16]: 0.18
Compound: CCn1c(-c2cnc(C)nc2)nc2c(N[C@H]3CCN(C(=O)C4CC4)C3)ncnc21
- Activity (Rattus norvegicus): Active
- IC50 [14]: > 50 µM
